ChEMBL document CHEMBL1926538, “3,5-Disubstituted-thiazolidine-2,4-dione analogs as anticancer agents: design, synthesis and biological characterization” (Eur J Med Chem, 2012)
Calls of active or inactive are those of the source. The rule behind the calls is not given here.

What was measured:
U-937 [1] = assay: Cell cycle arrest in human U937 cells assessed as decrease in G1/G0-phase population at 10 uM after 24 hrs by propidium iodide staining-based flow cytometric analysis; assay type: functional
Summary of the method: (§1)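 Cells cultured in RPMI 1640 with 10% FBS and treated 24 h at the indicated concentrations. Stained with propidium iodide for 4 h at 4 °C in the dark. Flow cytometry gave the percentage of cells in G₀/G₁, S, G₂/M and sub-G₁ phases.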

[2] = biological target: RAF proto-oncogene serine/threonine-protein kinase (Homo sapiens) (UniProt P04049); assay: Inhibition of Raf-mediated ERK phosphorylation in human DU145 cells at 10 to 20 uM after 24 hrs by Western blot analysis; assay type: cell-based; details: DU-145
Summary of the method: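 Cells in RPMI 1640 with 10% heat-inactivated FBS, 37 °C, 5% CO2; treated in growing medium (DU145 24 h; U937 1 h at 5 × 10⁵/mL). Lysed by sonication in SDS sample buffer with protease inhibitors plus 1 mM orthovanadate and pyrophosphate, boiled 5 min. Blots blocked in 5% milk, primary antibodies 1:1000 overnight at 4 °C, HRP secondary 1:2000, chemiluminescence; α-tubulin loading control.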

U-937 [3] = assay: Induction of apoptosis in human U937 cells assessed as necrotic cells at 10 uM after 18 hrs by annexinV-propidium iodide staining-based flow cytometric analysis (reference value: 0.7%); assay type: functional
[4] = Induction of apoptosis in human M12 cells assessed as necrotic cells at 20 uM after 24 hrs by annexinV-propidium iodide staining-based flow cytometric analysis (reference value: 1.7%); assay type: functional
U-937 [5] = assay: Cell cycle arrest in human U937 cells assessed as sub-diploid apoptotic fraction at 10 uM after 24 hrs by propidium iodide staining-based flow cytometric analysis; assay type: functional; summary of the method: as §1
DU-145 = assay: Growth inhibition of human DU145 cells after 24 hrs by MTS assay; assay type: functional, cell-based
Summary of the method: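 Cells in RPMI 1640 with 10% heat-inactivated FBS, seeded 2 × 10⁴ cells/well and exposed 24 h. MTS reagent added, then 1 h further incubation at 37 °C, 5% CO₂. Formazan absorbance read at 490 nm. Viability expressed as percentage of untreated controls.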

U-937 [6] = assay: Induction of apoptosis in human U937 cells assessed as early apoptotic cells at 10 uM after 6 hrs by annexinV-propidium iodide staining-based flow cytometric analysis (reference value: 4.6%); assay type: functional

Sequence of RAF proto-oncogene serine/threonine-protein kinase (Homo sapiens) (P04049 whole entry): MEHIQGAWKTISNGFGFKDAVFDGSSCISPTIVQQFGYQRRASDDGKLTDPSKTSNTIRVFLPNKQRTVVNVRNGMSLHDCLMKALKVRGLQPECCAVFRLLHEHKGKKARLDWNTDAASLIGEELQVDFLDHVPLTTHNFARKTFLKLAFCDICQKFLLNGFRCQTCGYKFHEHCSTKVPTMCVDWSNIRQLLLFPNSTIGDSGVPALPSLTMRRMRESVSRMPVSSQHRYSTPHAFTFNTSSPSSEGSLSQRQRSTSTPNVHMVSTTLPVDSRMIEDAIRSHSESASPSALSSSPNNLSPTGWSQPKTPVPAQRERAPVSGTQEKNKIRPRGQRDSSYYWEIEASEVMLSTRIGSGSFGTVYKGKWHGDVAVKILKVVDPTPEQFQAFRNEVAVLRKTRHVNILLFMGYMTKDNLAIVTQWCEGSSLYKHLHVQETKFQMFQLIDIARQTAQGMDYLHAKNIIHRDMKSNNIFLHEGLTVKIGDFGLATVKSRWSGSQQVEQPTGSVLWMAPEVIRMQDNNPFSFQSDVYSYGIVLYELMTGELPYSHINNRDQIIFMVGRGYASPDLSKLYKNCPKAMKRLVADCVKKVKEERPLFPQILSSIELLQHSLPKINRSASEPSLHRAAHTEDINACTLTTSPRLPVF

Question: Which results are given for NCCN1C(=O)S/C(=C\CCC2CCCCC2)C1=O?
Answer: Activity (U-937 [1]): Active; inhibition [2]: Active; Activity (U-937 [3]): 2.1%; Activity [4]: 5.2%; Activity (U-937 [5]): 49.9%; growth inhibition (GI) (DU-145): Active; Activity (U-937 [6]): 14.2%
